PREPL inh: PREPL enzyme inhibitors, primary screen, biochemical, fluorescence polarization | Prolyl endopeptidase-like (Homo sapiens), Q4J6C6 | recombinant PREPL, fluorescence polarization activity-based probe | inhibition, % at 5.96 µM | 0.68% of 320,000 active | AID 2751, 2010; in the data active = inhibition above about 43%
Rin1-Abl PPI inh: inhibitors of Rin1-Abl protein binding, primary screen, biochemical, TR-FRET | inhibition, % at 7.35 µM | 0.4% of 360,000 active | AID 588664, 2011; in the data active = inhibition above about 5%, passing the limit was not always enough
ALR inh: inhibitors of human ALR sulfhydryl oxidase, primary screen, biochemical, H2O2 detection, HRP-luminol luminescence, single point; FAD-linked sulfhydryl oxidase ALR (Homo sapiens), P55789; purified ALR, DTT oxidation; inhibition, % (no concentration beside the values); 3.8% of 290,000 active; AID 485317, 2010;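 active = mean replicate inhibition above about 79%, with every replicate also reaching it, limit read from the data; inconclusive = only one of the two criteria met; inactive = mean below limit and not every replicate reaching it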
Target sequence (P55789 whole entry, looked up): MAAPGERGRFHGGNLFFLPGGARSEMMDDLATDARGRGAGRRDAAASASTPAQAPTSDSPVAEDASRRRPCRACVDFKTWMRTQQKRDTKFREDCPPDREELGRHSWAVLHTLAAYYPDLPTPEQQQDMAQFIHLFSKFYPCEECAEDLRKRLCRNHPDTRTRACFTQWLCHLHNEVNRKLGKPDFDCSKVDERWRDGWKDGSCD
SUMO HTRF inh: inhibitors of in vitro SUMOylation cascade, primary screen, biochemical, HTRF, uHTS; 0.36% of 290,000 active; AID 2006, 2009; SUMO-conjugating enzyme UBC9 (Homo sapiens), P63279; HTRF SUMOylation assay, SAE1/SAE2 + UBC9; inhibition, % at 35 µM; in the data active = inhibition above about 50%, passing the limit was not always enough; inconclusive = no clear call, values can overlap the other calls
UBC13 polyUb: UBC13 polyubiquitin chain formation inhibitors, primary screen, biochemical, TR-FRET, uHTS; Ubiquitin-conjugating enzyme E2 N (Homo sapiens), P61088; 0.47% of 330,000 active; inhibition, % at 20 µM; in the data active = inhibition above about 45%, passing the limit was not always enough; inconclusive = no clear call, values can overlap the other calls
Target sequence (P61088 whole entry, looked up): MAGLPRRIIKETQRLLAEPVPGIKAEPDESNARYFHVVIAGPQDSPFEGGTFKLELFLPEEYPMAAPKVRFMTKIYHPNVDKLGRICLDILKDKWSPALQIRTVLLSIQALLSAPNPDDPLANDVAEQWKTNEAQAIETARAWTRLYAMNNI
RBBP9 inh: human RBBP9 inhibitors, primary screen, biochemical, fluorescence polarization, FP-Rh probe, HTS. Serine hydrolase RBBP9 (Homo sapiens), O75884. recombinant RBBP9. inhibition, % at 7.94 µM. 0.2% of 220,000 active. AID 1515, 2009;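 active = inhibition above the campaign mean of all tested compounds plus 3 SD, cut at about 14% in these data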
Target sequence (O75884 whole entry, looked up): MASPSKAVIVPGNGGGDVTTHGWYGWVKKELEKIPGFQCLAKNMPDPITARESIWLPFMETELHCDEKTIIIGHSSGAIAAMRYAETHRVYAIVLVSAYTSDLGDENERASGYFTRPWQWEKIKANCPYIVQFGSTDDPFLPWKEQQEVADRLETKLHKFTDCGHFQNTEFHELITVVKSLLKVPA
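Material: RBBP9 protein. Amount: RBBP9 at 2.5 µM in dispensed solution, before mixing. Schedule: 30 min then 45 min, 25 °C. Medium: Tris buffer pH 8.0, NaCl, Pluronic. Measured by: fluorescence polarization. Measure: percent inhibition from mP, scaled between DMSO and no-protein wells. Replication: one well per compound.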
Casp3 UBC13 ctr: CASP3 inhibitor validation, counterassay for project on UBE2N polyubiquitination blockers, biochemical, one dose; inhibition, % at 20 µM; shares compounds with UBC13 polyUb; Recombinant caspase-3, Caspase-Glo 3/7 luminescence, 60 min; AID 488856, 2010; 4% of 1,400 active;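 active = mean inhibition across replicates above about 26%, limit read from the data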
UBC13 confirm: UBC13 polyubiquitination inhibitors, single-point retest, confirmation, biochemical, TR-FRET, single concentration. shares compounds with UBC13 polyUb. inhibition, % at 10 µM. 68% of 1,400 active. AID 488859, 2010; in the data active = inhibition above about 45%; inconclusive = no clear call, values can overlap the other calls
Hits are given with their value; i = inactive; ? = inconclusive; nt = no result shown. A selection: hits, their analogues and other compounds. The true share with any hit is near 4.3%.

SMILES | PREPL inh | Rin1-Abl PPI inh | ALR inh | SUMO HTRF inh | UBC13 polyUb | RBBP9 inh | Casp3 UBC13 ctr | UBC13 confirm
COc1ccc(Cl)cc1-c1cc(C(=O)NCc2cccc(C(F)(F)F)c2)[nH]n1 | nt | i | nt | nt | nt | nt | nt | nt
O=C(CCc1nnc2ccc(N3CCCC3)nn12)Nc1ccc(F)c(F)c1 | i | i | i | i | 50 | nt | i | ?
CC(=O)c1cn(S(=O)(=O)c2ccccc2)c2ccccc12 | i | i | nt | i | 91 | i | i | 88
COc1ccc(C(CNC(=O)c2ccc(-c3nc4ccccc4s3)o2)N2CCCC2)cc1 (centres undefined) | i | i | i | nt | 61 | nt | i | 53
COc1ccc(C(=O)Nn2c(SCC(=O)N3CCC(C)CC3)nc3ccccc3c2=O)cc1 | i | i | nt | i | 80 | i | 85 | 84
CCNC(=S)NNC(=O)c1ccccn1 | i | i | i | i | 90 | i | i | 87
CC(=O)Nc1ccc(C(=O)N2CCCC(c3cc(C(=O)Nc4ccccc4)no3)C2)cc1 (centres undefined) | nt | i | nt | nt | nt | nt | nt | nt
COc1ccccc1CNC(=O)c1ccc(NC(=O)CC2SC(N3CCCC3)=NC2=O)cc1 (centres undefined) | i | i | i | nt | i | nt | nt | nt
Cc1ccc(CC(=O)N2CCN(c3cccc(C(F)(F)F)c3)CC2)cc1 | i | i | i | i | i | i | nt | nt
COC(=O)C1=C(C)N(Cc2ccccc2)C(=NCc2ccccc2)N[C@H]1c1cccc(C(F)(F)F)c1 | i | i | i | nt | 76.5 | nt | i | 82.5
CCc1ccc(NC(=O)c2ccc3ncsc3c2)cc1 | nt | nt | nt | i | nt | i | nt | nt
CCN(CC)CCC(c1ccc(N(C)C)cc1)c1c(OC)cc(OC)c2c(-c3ccccc3)cc(=O)oc12 (centres undefined) | i | i | nt | i | 50 | nt | i | i
COc1cc(OC)cc(-c2c(-c3ccc(F)cc3)c3cc(-c4cnc(OC)nc4)ccc3n2C)c1 | i | i | i | nt | i | nt | nt | nt
O=C(CS(=O)(=O)c1ccccc1)N1CCN(c2ccccc2)CC1 | i | i | nt | nt | i | nt | nt | nt
CCCC[C@@H](CNC)NC[C@H](NCCCCC1CCCCC1)C(C)C | i | i | i | i | 66.2 | nt | i | 45.3
CNCc1ccccc1Sc1cccc(O)c1 | i | i | i | i | i | i | nt | nt
COC(=O)C1=C(C)N(Cc2ccccc2)C(=NCCc2cccnc2)N[C@H]1c1ccc(Br)cc1 | i | i | i | nt | 48.2 | nt | i | i
COCCNC(=O)CN1C(=O)NC2(CCCc3ccccc32)C1=O (centres undefined) | i | i | i | i | i | nt | nt | nt
COc1ccc(CNC(=O)c2ccc3c(=O)n(CCCN4CCCC4=O)c(=S)[nH]c3c2)cc1 | i | i | nt | i | i | i | nt | nt
O=C(NNC(=O)c1nn(-c2ccc(F)cc2)ccc1=O)c1ccccc1Cl | i | i | i | i | 81 | i | i | 91
Cc1ccc(Cn2cc(/C=N/Nc3ccc([N+](=O)[O-])cn3)c3ccccc32)cc1 | i | i | i | i | i | i | nt | nt
O=C(Nc1cccc(C2=NCCN2)c1)Nc1cccc(C2=NCCN2)c1 | i | i | i | nt | 97.1 | nt | i | 103.8
COc1ccc(C(=O)Nn2c(SCC(=O)c3ccc(Cl)cc3)nc3ccccc3c2=O)cc1 | i | i | i | i | 50 | i | i | 56
CCOc1ccc2nc(NC3=NC(C)(C)C=C(C)N3)nc(C)c2c1 | i | i | i | i | 57 | i | i | 64
COc1cccc(/C=C/C(=O)NCc2ccc(S(N)(=O)=O)cc2)c1 | i | i | nt | i | i | i | nt | nt
SMILES | PREPL inh | Rin1-Abl PPI inh | ALR inh | SUMO HTRF inh | UBC13 polyUb | RBBP9 inh | Casp3 UBC13 ctr | UBC13 confirm
COc1cc(/C=C2/SC(=Nc3ccc(O)cc3)NC2=O)cc(OC)c1O | i | i | i | i | 48 | i | i | 47
CCC(C)(C)NC(=O)CN(C(=O)c1snc(C(N)=O)c1N)c1ccc2nc(C)sc2c1 | i | i | i | i | 73.6 | i | i | 83.0
NC(N)=NN=C(c1ccc(F)cc1)c1ccc(C(F)(F)F)cc1 | nt | i | nt | nt | nt | nt | nt | nt
COc1ccc(-n2cnnc2SCC(=O)Nc2ccccc2F)cc1 | i | i | i | i | i | nt | nt | nt
CCc1nnc(NS(=O)(=O)c2ccc(NC(=S)NC(=O)c3ccc(F)cc3)cc2)s1 | i | i | i | i | i | i | nt | nt
COc1cccc(C(=O)OCC(=O)N2CCc3ccccc3C2)c1 | i | i | nt | nt | i | nt | nt | nt
COC(=O)c1cn(S(=O)(=O)c2ccccc2)c2ccccc12 | i | i | nt | i | i | nt | nt | nt
Cc1nnc(SCc2ccc([N+](=O)[O-])cc2)[nH]c1=O | i | i | i | i | i | i | nt | nt
O=C(NCC1CCCO1)c1ccc(OC2CCN(C(=O)C3CC3)CC2)cc1 (centres undefined) | i | i | i | i | i | i | nt | nt
COc1ccc(CCC2(C)NC(=O)N(C(C)C(=O)Nc3ccccc3F)C2=O)cc1 (centres undefined) | i | i | i | nt | i | nt | nt | nt
COc1ccc(C(=O)Nn2c(SCC(=O)NCc3ccco3)nc3ccccc3c2=O)cc1 | i | i | i | i | 71 | i | i | 74
N#Cc1ccc(C(=O)CN2CCN(c3ccccc3)CC2)cc1 | i | i | nt | i | i | nt | nt | nt
CN(C)CCNc1ncnc2c1sc1nc(-c3ccccc3)c3c(c12)CCCC3 | i | i | i | i | 62 | i | i | 103
CCOc1ccc(NS(=O)(=O)c2cc(C(=O)NCCCN3CCOCC3)ccc2C)cc1 | i | i | i | nt | 74 | nt | i | 94
COC(=O)C1=C(C)N(Cc2ccccc2)C(=NCC(C)C)N[C@H]1c1cccc(C(F)(F)F)c1 | i | i | i | nt | 72.3 | nt | i | 74.5
O[C@@H]1C[C@H](c2ccc(Cl)cc2)N(Cc2cccs2)C[C@H]1n1cc(-c2ccc(F)cc2)nn1 | nt | i | nt | nt | nt | nt | nt | nt

Source: PubChem
